Published values collected from several papers.
Protocols differ between the studies behind these lines.
PPARA: Peroxisome proliferator-activated receptor alpha (PPARA, Homo sapiens, UniProt Q07869)
CASP9: Caspase-9 (CASP9, Homo sapiens, UniProt P55211)

| SMILES | target | test | system | setting | endpoint | value |
| --- | --- | --- | --- | --- | --- | --- |
| O=C(Nc1cccnn1)N1CCN([C@@H]2CCOc3cc(C(F)(F)F)ccc32)CC1 | Corticotropin-releasing factor receptor 1 (CRHR1, Homo sapiens, UniProt P34998) | ligand displacement |  | 20 µM | inhibition | -62% |
| O=S(=O)(O)C(F)(F)C(F)(F)C(F)(F)C(F)(F)C(F)(F)C(F)(F)F | PPARA | reporter gene, agonist, luciferase | COS-7 |  | Emax | 67% |
| COC(=O)CC[C@H](NC(=O)[C@H](CC(C)C)NC(=O)OCc1ccccc1)C(=O)N[C@@H](Cc1cnc[nH]1)C(=O)N[C@@H](CC(=O)OC)C(=O)CF | CASP9 | enzyme activity, inhibitor |  | 1 µM | inhibition | 50% |
| O=S(=O)(O)C(F)(F)C(F)(F)C(F)(F)C(F)(F)C(F)(F)C(F)(F)C(F)(F)C(F)(F)F | PPARA | reporter gene, agonist, luciferase |  |  | Emax | 33% |
| COc1ccc(S(=O)(=O)N(CC(=O)NO)CC(C)C)cc1 | Interstitial collagenase (MMP1, Homo sapiens, UniProt P03956) | enzyme activity, inhibitor |  | 0.1 µM | inhibition | 2% |
| Nc1ncc(-c2nc(N3CCOCC3)nc(N3CCOCC3)n2)c(C(F)F)n1 | Serine/threonine-protein kinase OSR1 (OXSR1, Homo sapiens, UniProt O95747) | binding, competition with immobilised ligand |  | 10 µM | remaining binding | 54% |
| COc1cc(Nc2ncc(F)c(Nc3ccc4c(n3)NC(=O)C(C)(C)O4)n2)cc(OC)c1OC | Serine/threonine-protein kinase NIM1 (NIM1K, Homo sapiens, UniProt Q8IY84) | binding, competition with immobilised ligand |  | 10 µM | inhibition | 84% |
| CCOC(=O)c1ccc(OC(=O)CCCCCNC(=N)N)cc1 | Ubiquitin carboxyl-terminal hydrolase 7 (USP7, Homo sapiens, UniProt Q93009) | enzyme activity, inhibitor |  | 10 µM | inhibition | 0% |
| Cc1ncc(C)n2nc(/C=C/c3nc(N4CCCC4)cc(N4CCOCC4)n3)nc12 | CASP9 | enzyme activity, inhibitor |  | 10 µM | inhibition | 11% |
| Clc1cccc(-c2c[nH]c3ncnc(N4CCOCC4)c23)c1 | Serine/threonine-protein kinase 4 (STK4, Homo sapiens, UniProt Q13043) | thermal stability, DSF |  | 20 µM | ΔTm | > 8 °C |
| C#Cc1n[nH]c2c(-c3cn([C@@H](C)c4ccccn4)c(=O)[nH]c3=O)cc(F)cc12 | Eukaryotic elongation factor 2 kinase (EEF2K, Homo sapiens, UniProt O00418) | enzyme activity, inhibitor |  | 0.1 µM | inhibition | 4.2% |
| COc1ncccc1-c1cnn2ccc(N3CCN(C(=O)OC(C)C)CC3)nc12 | Myosin-IIIa (MYO3A, Homo sapiens, UniProt Q8NEV4) | binding, competition with immobilised ligand |  | 1 µM | remaining binding | 95% |
| Cc1nn(C)cc1-c1nc2c(N3CCN(Cc4ccc(Cl)cc4)CC3)c(Cl)cnc2[nH]1 | Serine/threonine-protein kinase 36 (STK36, Homo sapiens, UniProt Q9NRP7) | binding, competition with immobilised ligand |  | 1 µM | remaining binding | 74% |
| CN1CCN(c2ccc(Nc3nccc(-c4cccc([N+](=O)[O-])c4)n3)cc2C(F)(F)F)CC1 | Calcium-dependent protein kinase 1 (CDPK1, Plasmodium falciparum, UniProt P62344) | binding |  | 10 µM | remaining binding | 4.2% |
| O=C(O)C(F)(OC(F)(F)C(F)(F)C(F)(F)F)C(F)(F)F (stereo not drawn) | PPARA | reporter gene, agonist, luciferase |  |  | Emax | 134% |
